# Screening data (PubChem BioAssay)
# GalR3 antagonist = GalR3 antagonists in HEK293 cells, primary screen, cell-based, fluorescence readout. Galanin receptor type 3 (Homo sapiens), O60755. HEK293 GalR3-CNG cAMP membrane potential fluorescence; galR3 body fused to GalR1 C-terminus. inhibition, % at 3 µM. hit rate 0.44% among 360,000;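 active = inhibition above the screen-wide average plus 3 SD, cut at about 13% in these data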;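 also: forskolin and galanin both at EC90 stimulate the cells; cAMP rise reported by CNG channel membrane potential dye signal; 0% = forskolin plus galanin with DMSO and 100% = forskolin alone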
# Target sequence (O60755 1-299 limits assumed): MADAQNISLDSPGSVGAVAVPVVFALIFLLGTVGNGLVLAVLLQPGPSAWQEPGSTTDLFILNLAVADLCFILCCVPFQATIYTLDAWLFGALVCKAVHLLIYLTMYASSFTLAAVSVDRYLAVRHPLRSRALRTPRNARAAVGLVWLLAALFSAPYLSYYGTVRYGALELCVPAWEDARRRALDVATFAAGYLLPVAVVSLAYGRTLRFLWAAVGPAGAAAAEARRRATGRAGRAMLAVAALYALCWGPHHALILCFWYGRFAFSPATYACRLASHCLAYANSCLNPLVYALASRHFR
# Jurkat NFkB inh = inhibitors of induced NF-kB luciferase reporter, primary screen, TCR NF-kB activation inhibitor project, cell-based, luminescence, uHTS | inhibition, % at 4 µM | hit rate 0.53% among 330,000 | Jurkat, PMA/ionomycin-induced NF-kB luciferase reporter | AID 435003, 2010; in the data active = inhibition above about 50%
# 697 NFkB inh = inhibitors of PMA/ionomycin-induced NF-kB reporter, 697 cells, primary screen, B-cell NF-kB inhibitor project, cell-based, luminescence, uHTS; AID 435022, 2010; 697 B-cell NF-kB luciferase reporter, 16 h; inhibition, % at 4 µM; hit rate 0.33% among 330,000; in the data active = inhibition above about 35%
# Gli-Sufu antag = Gli-Sufu pathway antagonists, primary screen, luciferase luminescence, Sufu-KO-LIGHT cells, uHTS | Sufu-KO-LIGHT fibroblasts, Gli luciferase reporter luminescence | hit rate 0.74% among 340,000 | inhibition, % at 5 µM | AID 588413, 2011;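 active = inhibition above about 55%, limit read from the data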;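 also: 0% = DMSO-treated cells and 100% = wells with medium but no cells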
# NR2E3 ag-1 = NR2E3 agonists in two-hybrid cells, primary screen, cell-based, luminescence, CHO-S, Gal4-NCOR/VP16-NR2E3; luciferase; inhibition of corepressor binding, % at 3.98 µM; hit rate 0.35% among 360,000; AID 602229, 2012;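 active = inhibition above the mean of all tested compounds plus 3 SD, cut at about 70% in these data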;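 also: 0% = DMSO with NR2E3 transfected cells and 100% = cells lacking NR2E3 construct; higher means lower luciferase signal from less NR2E3 corepressor binding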
# Target sequence (Q9Y5X4 whole entry, looked up, the tested form may be a part): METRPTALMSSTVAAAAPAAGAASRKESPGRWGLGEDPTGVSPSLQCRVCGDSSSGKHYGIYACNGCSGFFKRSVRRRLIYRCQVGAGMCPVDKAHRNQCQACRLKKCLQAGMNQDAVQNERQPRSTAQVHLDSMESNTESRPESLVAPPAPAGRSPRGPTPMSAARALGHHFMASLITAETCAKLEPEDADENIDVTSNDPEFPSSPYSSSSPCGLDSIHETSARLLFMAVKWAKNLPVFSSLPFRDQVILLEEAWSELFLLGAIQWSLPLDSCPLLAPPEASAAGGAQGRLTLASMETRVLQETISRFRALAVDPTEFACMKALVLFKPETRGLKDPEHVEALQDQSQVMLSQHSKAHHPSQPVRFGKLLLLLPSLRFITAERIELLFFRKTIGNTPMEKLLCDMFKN
# NR2E3 ag-2 = inhibitors of NR2E3-RetCOR corepressor binding, primary screen, NR2E3 agonist project, biochemical, TR-FRET, GST-NR2E3, biotin-RetCOR | Photoreceptor-specific nuclear receptor (Homo sapiens), Q9Y5X4 | 1536-well | inhibition of corepressor binding, % at 4.78 µM | hit rate 0.12% among 320,000 | AID 2300, 2010;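 active = percent inhibition above the cutoff of mean plus 3 SD of all tested compounds, set per screening campaign, cut at about 20% in these data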;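 also: 0% = DMSO wells and 100% = biotin wells as full block of FRET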
#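 Material: NR2E3–RetCOR corepressor complex / Incubation: Compound–protein incubation for 5 h at 4 °C / Dosing: compound at 4.8 µM, single dose / Detection: time-resolved FRET / Benchmarks: high control biotin, low control 0.6% DMSO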
# Jurkat NFkB conf = PMA/ionomycin-induced NF-kB reporter inhibitors, Jurkat retest, confirmation, T-cell NF-kB inhibitor project, cell-based, luminescence, single concentration; Jurkat NF-kB luciferase, 16 h; shares compounds with Jurkat NFkB inh; inhibition, % at 4 µM; hit rate 27% among 2,700;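 active = inhibition reaching about 45% at 4 µM in either replicate, limit read from the data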;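 also: plate controls were PMA/ionomycin stimulated DMSO wells for no effect and unstimulated DMSO wells for full effect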
# 697 NFkB conf = PMA/ionomycin-induced NF-kB reporter inhibitors, 697 retest, confirmation, B-cell NF-kB inhibitor project, cell-based, luminescence, single concentration; hit rate 35% among 2,000; shares compounds with 697 NFkB inh; 697 B-cell NF-kB luciferase, 16 h; inhibition, % at 4 µM; in the data active = inhibition mostly above about 28%, no sharp cut-off; inactive = mostly below about 22%
# Gli-Sufu confirm = Gli-SUFU pathway antagonists, confirmation, single concentration, luciferase luminescence, Sufu-KO-LIGHT cells | shares compounds with Gli-Sufu antag | Gli luciferase reporter | inhibition, % at 5 µM | hit rate 40% among 2,500 | AID 602428, 2012;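 active = mean inhibition at 5 µM reaching about 45%, limit read from the data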;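 also: plate controls were DMSO-treated cells for no effect and wells lacking cells for full effect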
# Gli cytotox = cytotoxicity in Sufu-KO-LIGHT cells, confirmation, cytotoxicity control for Gli-SUFU antagonist project, cell-based, ATP luminescence, single concentration. shares compounds with Gli-Sufu antag. cytotoxicity, % at 5 µM. hit rate 32% among 2,500;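 active = mean cytotoxicity at 5 µM above about 25%, limit read from the data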;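 also: cells exposed to compound overnight for roughly 16 to 18 hours; plate controls were DMSO wells with cells for no effect and medium without cells for full effect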
# Wnt3a counter = Wnt3a reporter signal inhibition, confirmation, counter-screen for Gli-SUFU antagonist project, Wnt-LIGHT cells, luminescence, single concentration | shares compounds with Gli-Sufu antag | Wnt3a-driven luciferase reporter | inhibition, % at 6.25 µM | hit rate 20% among 2,500;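 active = mean inhibition above about 25%, limit read from the data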
# NR2E3 ag conf = NR2E3 agonist confirmation in cells, cell-based, luminescence, CHO-S two-hybrid | inhibition, % at 3.98 µM | shares compounds with NR2E3 ag-1 | CHO-S mammalian two-hybrid NR2E3-NCOR, luciferase luminescence | hit rate 51% among 2,300;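 active = average inhibition above a cutoff equal to the mean inhibition of all tested compounds plus one SD, cut at about 70% in these data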;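 also: 0% = DMSO in NR2E3 cells and 100% = DMSO in cells lacking NR2E3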
# GAL4-VP16 luc = GAL4-VP16 reporter modulators, confirmation, counter-screen for NR2E3 agonist project, cell-based, luminescence, CHO-S, high throughput. hit rate 29% among 2,300. shares compounds with NR2E3 ag-1. CHO-S GAL4-VP16 luciferase reporter. inhibition, % at 3.98 µM;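 active = mean inhibition above a cutoff equal to the average over all tested compounds plus one standard deviation, cut at about 70% in these data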;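 also: luciferase from a UAS reporter driven by GAL4-VP16 transactivation; 0% = DMSO with VP16-transfected cells and 100% = DMSO with cells lacking VP16; higher means less reporter light so more repression of VP16 activity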
# Starred values were filed as active, the others as inactive; · = no result given. In the library only some 1.8% were active in any assay of this set; here they are far more common.
SMILES,GalR3 antagonist,Jurkat NFkB inh,697 NFkB inh,Gli-Sufu antag,NR2E3 ag-1,NR2E3 ag-2,Jurkat NFkB conf,Gli-Sufu confirm,Gli cytotox,Wnt3a counter,NR2E3 ag conf,GAL4-VP16 luc,others
COC(=O)Cc1ccc(NC(=O)c2ccc(C(C)(C)C)cc2)cc1,10.6,64.0*,77.1*,72.2*,56.0,0.2,78.6*,76.8*,45.5*,102.3*,57.7,48.8,697 NFkB conf=73.6*
Clc1ccc(-c2nnnn2-c2ccc(Cl)cc2)cc1,-3.5,-6.3,-7.8,-5.2,-8.5,1.3,·,·,·,·,·,·,
COc1ccc(NS(=O)(=O)c2ccc(-c3cnc(C4CC4)o3)cc2)cc1OC,8.1,57.0*,17.4,71.8*,104.0*,-0.1,67.9*,71.1*,59.1*,28.8*,94.1*,85.1*,
Cc1ccc(-c2noc(-c3ccccc3Br)n2)cc1,7.6,-179.1,-280.6,-76.0,-130.1,0.6,-122.7,·,·,·,·,·,697 NFkB conf=-253.1
Cc1ccc(NS(=O)(=O)c2ccc(-c3cnc(C4CC4)o3)cc2)c(C)c1,8.9,54.1*,-28.3,21.2,78.8*,2.3,60.5*,·,·,·,56.4,33.9,
CN(C)c1ccc(-c2noc(-c3ccccc3O)n2)cc1,1.6,-167.2,-369.6,-42.0,-128.4,-3.4,-119.0,·,·,·,·,·,697 NFkB conf=-300.4
O=S(=O)(Nc1ccc(F)cc1Cl)c1ccc(-c2cnc(C3CC3)o2)cc1,4.7,52.1*,-25.9,54.2,70.5*,-1.8,51.9*,24.7,49.9*,-33.7,66.3,45.6,
CCOc1ccccc1NS(=O)(=O)c1ccc(-c2cnc(C3CC3)o2)cc1,2.2,55.3*,-81.4,55.4*,59.6,1.7,58.2*,59.3*,56.3*,-12.3,11.4,6.3,
O=S1(=O)CCC(N(N=Cc2ccco2)c2ccccc2)C1 (configuration not stated),-6.6,·,·,·,·,·,·,·,·,·,·,·,
Cc1ccc(C)c(Oc2cc(NC(=O)CCCn3nc(C)c([N+](=O)[O-])c3C)cc([N+](=O)[O-])c2)c1,-0.2,6.0,0.9,50.2,4.5,-1.7,·,17.1,12.4,-20.1,·,·,
Cc1cccc(/C=N/Nc2cc(N3CCOCC3)nc(N3CCOCC3)n2)c1,-0.2,66.4*,58.3*,60.0*,61.2,2.1,9.1,41.3,33.6*,-102.9,75.0*,36.3,697 NFkB conf=7.2
Cc1ccc2cc3cc(C(=O)N4CCCCC4C)oc3nc2c1 (configuration not stated),-2.9,-210.2,-329.3,-106.6,-148.5,0.4,-160.3,·,·,·,·,·,697 NFkB conf=-289.6
Cn1c2c(c(=O)n(C)c1=O)C(C(F)(F)F)(C(F)(F)F)N=C(c1ccc(Cl)cc1)N2,·,71.4*,96.9*,87.8*,97.7*,0.6,85.8*,·,·,·,98.7*,90.5*,697 NFkB conf=8.4
CC(NS(=O)(=O)OCC(Cl)(Cl)Cl)c1ccc(C(C)(C)C)cc1 (configuration not stated),-6.0,·,·,10.0,59.3,1.2,·,·,·,·,-2.5,24.6,
O=C(O)c1ccc(-c2noc(-c3ccc(F)cc3)n2)cc1,-2.4,-75.0,-313.2,-93.9,-119.1,0.6,·,·,·,·,·,·,697 NFkB conf=-282.7
C=CCn1c(C)cc(C(=O)CSc2nc3ccccc3[nH]2)c1C,-6.4,-107.6,-274.9,-12.5,64.3,-1.7,·,·,·,·,33.3,-35.9,697 NFkB conf=-81.3
Fc1ccc2[nH]c3c(N4CCc5ccccc5C4)ncnc3c2c1,-7.0,50.1*,30.3,77.2*,72.5*,-3.8,62.6*,79.4*,34.3*,9.4,93.9*,87.1*,
COc1cc(NS(=O)(=O)c2ccc(C)cc2)c2ncccc2c1,-1.1,99.8*,-5.5,87.6*,82.3*,-0.4,61.5*,·,·,·,-20.3,3.2,
O=C(Nc1ccc2ccccc2c1)c1ccccc1F,-10.0,-220.5,-328.1,-91.2,-131.1,1.2,-134.9,·,·,·,·,·,697 NFkB conf=-321.8
O=c1c2ccccc2oc2ccc(Oc3ccccc3)cc12,-4.8,-159.7,-223.7,-125.3,-133.7,3.3,-121.2,·,·,·,·,·,
C/C(=N\Nc1nc(C(C)(C)C)cs1)c1ccccc1,-9.6,-160.8,-225.3,-75.3,-96.2,-0.8,-126.5,·,·,·,·,·,
CCOC(=O)C1CCCN(S(=O)(=O)c2ccc(S(=O)(=O)N(CC)CC)cc2)C1 (configuration not stated),92.0*,59.7*,43.2*,77.5*,83.7*,0.9,62.2*,74.5*,32.4*,9.2,97.1*,88.5*,697 NFkB conf=52.0*
COc1ccc2cc(-c3ccccc3)ncc2c1,-6.1,-202.4,-327.2,-125.1,-139.8,-0.6,-130.9,·,·,·,·,·,697 NFkB conf=-303.0
COc1ccccc1CNS(=O)(=O)c1ccc(-c2cnc(C3CC3)o2)cc1,6.6,51.0*,-54.2,36.0,53.1,2.0,50.2*,·,·,·,28.8,40.6,
CC(C)Cn1c(N)c(C(=O)CSc2ccc3c(c2)OCCO3)c(=O)n(C)c1=O,-4.5,54.3*,38.6*,64.1*,59.4,-4.7,46.8,·,·,·,92.2*,85.0*,697 NFkB conf=-5.0
Cc1ccc(S(=O)(=O)Nc2cccc3cccnc23)cc1,-7.0,92.3*,-14.4,63.4*,96.7*,2.0,20.1,·,·,·,45.7,4.8,
